Results reported in ChEMBL document CHEMBL1151910, “Synthesis and antirhinovirus activity of new 3-benzyl chromene and chroman derivatives” (Bioorg Med Chem, 2009).

Key:
[1] = Cytotoxicity against human HeLa Ohio cells assessed as maximal non-cytotoxic concentration after 3 days by XTT assay; type: cell-based; conditions: read-out: MNCC
rhinovirus B14 [2] = assay: Antiviral activity against HRV 14 infected in human HeLa Ohio cells assessed as reduction in viral plaque formation after 3 days by neutral red uptake assay; type: functional, organism-based
Summary of the method: (§1)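 HeLa (Ohio) monolayers were infected with enough virus for about 100 plaques per well, adsorbed 1 h at 33 °C, then overlaid with plaque medium with or without fourfold drug dilutions. After 3 days at 33 °C, cells were stained with neutral red (0.2 mg/mL in PBS pH 7.4) and plaques counted. IC50 was read from a plot of % plaque reduction vs log dose against mock-treated control.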

rhinovirus A1B [3] = assay: Antiviral activity against HRV 1B infected in human HeLa Ohio cells assessed as reduction in viral plaque formation after 3 days by neutral red uptake assay; type: functional, organism-based, Human rhinovirus 1B; conditions: Rhinovirus A, 72 h; summary of the method: as §1
[4] = Cytotoxicity against human HeLa Ohio cells after 3 days by XTT assay; type: cell-based; conditions: read-out: TC50
[5] = Therapeutic index, ratio of TC50 for human HeLa Ohio cells to IC50 for HRV1B infected in human HeLa Ohio cells; type: cell-based; conditions: read-out: TI
rhinovirus B14 [6] = assay: Antiviral activity against HRV 14 infected in human HeLa Ohio cells assessed as reduction in viral plaque formation at maximum non-cytotoxic concentration after 3 days by neutral red uptake assay; type: functional
Summary of the method: (§2)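 Plaque reduction on HeLa (Ohio) monolayers, with dosing starting from the maximum non-cytotoxic concentration. Virus was adsorbed 1 h at 33 °C, then cells got plaque overlay with fourfold drug dilutions, 3 days at 33 °C, and neutral red staining. Values are % plaque reduction at that concentration vs mock-treated control.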

rhinovirus A1B [7] = assay: Antiviral activity against HRV 1B infected in human HeLa Ohio cells assessed as reduction in viral plaque formation at maximum non-cytotoxic concentration after 3 days by neutral red uptake assay; type: functional, Human rhinovirus 1B; summary of the method: as §2

`O[C@H]1c2cc(Cl)ccc2OC[C@H]1Cc1ccc(Cl)cc1` (relative stereo) showed an MNTC at 72 h [1] of 25 µM.
Molecule `c1ccc(CC2COc3ccccc3C2)cc1` (stereo unspecified) has an MNTC at 72 h [1] of 25 µM.
Work on `Clc1ccc2c(c1)CC(Cc1ccccc1)CO2` (stereo unspecified) yielded an MNTC at 72 h [1] of 25 µM.
Molecule `O[C@H]1c2ccccc2OC[C@H]1Cc1ccccc1` (relative stereo) has an IC50 (rhinovirus B14 [2]; Rhinovirus B, HeLa, 72 h) greater than 25 µM, an IC50 (rhinovirus A1B [3]) of 3.49 µM and a CC50 at 72 h [4] of 150 µM. The selectivity ratio [5] was 43, the “inhibition (INH)” value (rhinovirus B14 [6]) was 15.9% and the MNTC at 72 h [1] was 25 µM. The “inhibition (INH)” value (rhinovirus A1B [7]) was 50%.
Work on `C(=C1/COc2ccccc2C1)/c1ccccc1` yielded an MNTC at 72 h [1] of 25 µM.
In the case of `C1=C(Cc2ccccc2)COc2ccccc21`, the MNTC at 72 h [1] is reported as 25 µM.
`O[C@H]1c2ccccc2OC[C@H]1Cc1ccc(Cl)cc1` (relative stereo) gave an MNTC at 72 h [1] of 12.5 µM.
Work on `Clc1ccc(C2CCc3cc(Cl)ccc3O2)cc1` (stereo unspecified) yielded an MNTC at 72 h [1] of 25 µM.
In the case of `O[C@H]1c2ccccc2OC[C@@H]1Cc1ccccc1` (relative stereo), the IC50 (rhinovirus B14 [2]; hela) is reported as “Not Active”, the IC50 (rhinovirus A1B [3]) is reported as 3.59 µM and the CC50 at 72 h [4] is reported as greater than 200 µM. The selectivity ratio [5] was greater than 55.7, the MNTC at 72 h [1] was 25 µM and the “inhibition (INH)” value (rhinovirus A1B [7]) was 50%.
With `Clc1ccc2c(c1)C/C(=C/c1ccccc1)CO2` the MNTC at 72 h [1] was 25 µM.
